Assay results reported in ChEMBL document CHEMBL4513216, “Probing the Open Global Health Chemical Diversity Library for Multistage-Active Starting Points for Next-Generation Antimalarials” (ACS Infect Dis, 2020).

assay: Toxicity liver stage against HepG2, at 10uM; format: cell-based; design: test concentration 10 uM, cell line HepG2-A16-CD81EGFP; settings: human, HepG2-A16-CD81EGFP cells; read-out: INHIBITION
Summary of the method: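 Uninfected HepG2-A16-CD81EGFP cells, 3 × 10^3 per well, 1536-well, plated on prespotted compound at 10 μM final, parasite-free screening media added to match infected plates; puromycin 10 μM positive, DMSO 0.5% negative; run in parallel with 48 h PbLuc assay at 37 °C, 5% CO2; viability by CellTiter-Glo luminescence, normalized to controls.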

| SMILES | cytotoxicity at 10 µM [%] |
| --- | --- |
| Cc1cccnc1NC(=O)CSc1ccc2c(c1)OCCO2 | -1.66 |
| CCc1cnc(N2C[C@@H]3[C@@H](C(=O)NC(C)C)CCS(=O)(=O)[C@@H]3C2)nc1 | -146 |
| O=C(c1cccnc1)N1CCOCC2(CCN(c3ncccn3)C2)C1 (stereo not drawn) | 8.88 |
| Cn1cc(C2CC(=O)NC23CCN(C(=O)C2CC=CC2)CC3)cn1 (stereo not drawn) | 8.13 |
| CCCS(=O)(=O)N1CCc2onc(CNc3ncccn3)c2C1 | -2.25 |
| Cc1ccc(-n2ccc3nc(N4CCCC4)ncc3c2=O)cc1C | 7.51 |
| CNc1ncccc1CN1CCN(C(C)=O)CC(C(N)=O)C1 (stereo not drawn) | 2.31 |
| Cc1cccnc1C(=O)N1CCCC(Cc2cncc3ccccc23)C1 (stereo not drawn) | -18 |
| Cc1cc(CCC2CN(Cc3ccccc3C(=O)O)CCO2)ncn1 (stereo not drawn) | -19.9 |
| NC(=O)c1ccc(=O)n(Cc2cc(Br)ccc2Cl)n1 | 4.71 |
| N#Cc1cccc(OC2CCN(C(=O)c3cncc(O)c3)CC2)c1 | 7.28 |
| CN(C)c1ccc(NC(=O)c2cccc(N(C)C)c2)nc1 | 23.3 |
| Cc1noc(CNC(=O)NCCOc2ccc(Cl)cc2)n1 | 1.92 |
| CC(C)(CNC(=O)c1ccco1)NC(=O)OC(C)(C)C | -2.43 |
| CC(C)(CNC(=O)c1ccc(Cl)o1)NC(=O)OC(C)(C)C | -2.25 |
| Cn1cc(N2CCN(c3ccc(C#N)cc3Br)CC2=O)cn1 | -5.48 |
| Cc1ccc(C(=O)NC2CCCN(c3ncccn3)C2)cn1 (stereo not drawn) | -7.08 |
| CC(C)N(C)C(=O)COc1ccc(-c2noc(C3CCCO3)n2)cc1 (stereo not drawn) | 4.24 |
| CCc1nc(CN2CCCC(NCCn3cncn3)C2)no1 (stereo not drawn) | -7.24 |
| OC(CN1CCN(CC2CC2)CC1)c1ccc(Br)cc1 (stereo not drawn) | -8.69 |
| COCCn1ccc(NCc2sccc2C)n1 | 5.6 |

| SMILES | cytotoxicity at 10 µM [%] |
| --- | --- |
| CCN(CC)c1ccc(NC(=O)NC(C)Cn2cccn2)cn1 (stereo not drawn) | 1.35 |
| Cc1nnc2n1CCN(Cc1csc(-c3cnn(C)c3)n1)C2 | -3.5 |
| CN(C)c1ccc(NC(=O)c2ccnn2C)nc1 | 15.1 |
| CC(=O)N1CCCN(CCn2nc3ccccn3c2=O)CC1 | -137 |
| CCN(C)c1ccc(CNC(=O)c2cc(C(N)=O)cs2)cc1F | 6.36 |
| CCC(NCc1ccccc1Cl)c1ccccc1OCC(=O)NC (stereo not drawn) | 13.3 |
| Cc1cc(C)n(CC(=O)NC2CCCCNC2=O)n1 (stereo not drawn) | -14.7 |
| Cc1ccc(CN(C)C)cc1NC(=O)C1CC=CC1 | -8 |
| OC(CNc1ccc(Cl)cn1)CN1CCOCC1 (stereo not drawn) | 4.15 |
| CS(=O)(=O)NCCNC(=O)Cc1ccc(Br)s1 | -7.21 |
| N#CC(Sc1nnnn1C1CCOCC1)C1CCCCC1 (stereo not drawn) | 21.7 |
| CC(C)c1noc(-c2ccc(N(C)C3CCOCC3)nc2)n1 | -17.6 |
| CN(Cc1cc[nH]n1)C(=O)C1CC(=O)N(Cc2ccncc2)C1 (stereo not drawn) | 1.59 |
| COc1ccccc1Oc1ncccc1CNC(=O)[C@H](C)O | -2.64 |
| Cc1occc1C(=O)N1CCCC1c1ccc(C(=O)N2CCOCC2)s1 (stereo not drawn) | -143 |
| O=C(CCC1CCN(C(=O)c2cnco2)CC1)NCc1cccc(Cl)c1 | -8.48 |
| Cn1ncc2c(N3CC(N4CCCCC4)C3)nc(C3CCCC3)nc21 | -5.07 |
| Cn1cc(CN(C(=O)c2ccc3ncsc3c2)C2CC2)cn1 | 3.11 |
| CCN(CCc1nc2cc(C)ccc2[nH]1)C(=O)COC | -5.89 |
| CC(C)(O)C1CCCN(C(=O)Nc2nc(-c3ccccc3)ns2)C1 (stereo not drawn) | -137 |
| CC(C)C1CN(Cc2c[nH]cn2)CCCN1CC1CC1 (stereo not drawn) | 0.127 |

| SMILES | cytotoxicity at 10 µM [%] |
| --- | --- |
| O=C(c1ccco1)N1CCc2c(nc(-c3ccncc3)[nH]c2=O)C1 | 10.4 |
| CCCc1nnc(N(C)CC2CCN(CC(C)C)C2)o1 (stereo not drawn) | -1.41 |
| CCc1ncc(C(=O)N(C)CC2Cc3ccccc3O2)cn1 (stereo not drawn) | -0.734 |
| Cc1cc(C)cc(S(=O)(=O)NCC2CNCCOC2)c1 (stereo not drawn) | -1.86 |
| CN(CC1(CO)CCCC1)C(=O)c1cc(COc2ccccc2F)[nH]n1 | 6.2 |
| O=C(NCc1nc[nH]n1)c1cc(COc2ccccc2F)[nH]n1 | -3.58 |
| COc1ccc(C(=O)N2CCN(CCO)CC2)c(F)c1 | -3.79 |
| CCN(CC)S(=O)(=O)c1cccc(C(=O)N(C)Cc2ccsc2)c1 | -6.8 |
| CN(Cc1ccsc1)C(=O)c1ccc(S(=O)(=O)NC(C)(C)C)cc1 | -8.01 |
| CN1CCCC1CNC(=O)CCCOc1ccc(Br)cc1 (stereo not drawn) | -7.69 |
| O=C(CN1CCCC1Cn1cccn1)NCCC1=CCCCC1 (stereo not drawn) | -2.78 |
| Cc1nc(C2CCCN2Cc2ccon2)no1 (stereo not drawn) | -18 |
| CCc1ncc(C(=O)N2CCC(Nc3ccc(C)nn3)CC2)s1 | -7.94 |
| OC(COCc1ccco1)CN1CCc2c(ncn2C2CC2)C1 (stereo not drawn) | -0.885 |
| COc1ccccc1OCCC(=O)N1CCCCC1c1nccs1 (stereo not drawn) | -15.7 |
| CN(C)c1cc(CNC(=O)Nc2cccnc2N2CCCC2)ccn1 | -20.5 |
| Cc1nn(C)c(N(C)C)c1CNC(C)COc1ccc(F)cc1 (stereo not drawn) | -4.38 |
| CCn1cc(NC(=O)NCc2ccc(CO)c(F)c2)cn1 | 8.69 |
| COc1c(CNC2CCc3ccccc32)c(C)nn1C (stereo not drawn) | 7.08 |
| COc1cccc(CN2CCCCC2Cn2nc(C)nc2C)c1 (stereo not drawn) | -11.5 |
| Cc1cnn(CC2CN(Cc3nc4ccccc4o3)CCO2)c1 (stereo not drawn) | -3.49 |

| SMILES | cytotoxicity at 10 µM [%] |
| --- | --- |
| Cc1ccc(C(O)CN2CCN(Cc3nccn3C)CC2)cc1C (stereo not drawn) | -37 |
| CCc1nc(C2CCCN(C(=O)c3ccncc3)C2)no1 (stereo not drawn) | -13 |
| CCn1cnnc1CNC(=O)N1CCN(Cc2ccsc2)CC1 | -15.4 |
| CCn1cc(CN2CCCN(C(=O)c3ccco3)CC2)cn1 | -11.3 |
| COc1ccc2c(c1)CN(c1cc(N3CCCC3CO)ncn1)CC2 (stereo not drawn) | -4.16 |
| CCOc1ccc(CC(CNC(=O)c2ccc(C)o2)C(N)=O)cc1 (stereo not drawn) | 3.58 |
| Cc1nc(CN2CCN(C(=O)c3c(C)noc3C)CC2)cs1 | -23.2 |
| Cc1ccc(C(=O)NCCNc2ncccc2C#N)c(=O)[nH]1 | -7.44 |
| Cc1ccc(CN2C[C@H](OCC3CCOCC3)[C@H]3COC[C@H]32)o1 | -4.58 |
| O=C(CN1CC(c2nc(-c3ccco3)no2)C1)NCCc1ccccc1 | -9.54 |
| Fc1cnc(N2CCc3nnc(COc4ccccn4)n3CC2)nc1 | 8.13 |
| CCN(CC)[C@@H]1CN(C(=O)c2ccnnc2)[C@@H]2CCCO[C@H]12 | -146 |
| Cc1cnc(N2C[C@@H]3CCN(CC(=O)N(C)C)C(=O)[C@H]3C2)nc1 | -19 |
| CCS(=O)(=O)NC[C@]12COC[C@H]1CN(CCc1ccccc1)C2 | 6.07 |
| c1cncc(COCC2CN(Cc3cccnc3)Cc3ccnn3C2)c1 (stereo not drawn) | -136 |
| O=S(=O)(C1CC1)N1CC[C@H]2OCC[C@@]2(COc2ncccc2F)C1 | -150 |
| CC(=O)N1[C@H](CN(C)C)C[C@@H]2CN(C(=O)Cc3cccs3)CC[C@@H]21 | -0.155 |
| CCCS(=O)(=O)N1C[C@@H]2CN(Cc3ccoc3)CCO[C@@H]2C1 | -117 |
| CCc1c(C(=O)N2C[C@@H]3CC[C@H]2CN(c2cnccn2)C3)csc1C | 13.3 |
| O=C1CCC2(CCN(Cc3cscn3)CC2)CN1C1CCC(O)CC1 (stereo not drawn) | -4.33 |
